# In the library only some 1.2% were active in any assay of this set; here they are far more common.
# PREPL inh: human PREPL enzyme inhibition | Q4J6C6 | recombinant PREPL, fluorescence polarization activity-based probe | inhibition, % at 5.96 µM | 320,000 tested, 0.68% active | AID 2751; in the data active = inhibition above about 43%
# IDE inh: inhibits human insulin-degrading enzyme in HEK cells; FAbetaB cleavage, fluorescence polarization; P14735; 320,000 tested, 0.41% active; AID 434962; inhibition, % at 5.59 µM;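 active = percent inhibition above the average of all tested compounds plus 3 SD, set per screening campaign, cut at about 16% in these data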;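 note: IDE supplied by intact live HEK cells; FP after avidin binding of uncleaved biotin substrate so inhibition keeps polarization high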
# IDE cell activ: IDE (human) activation, cell-based. HEK cells, FAbeta-B cleavage, fluorescence polarization; 0% vehicle, 100% cell-free pure enzyme wells. activation, % at 5.96 µM. 340,000 tested, 0.073% active;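 active = activation above the mean of all tested compounds plus 3 SD, set per screening campaign, cut at about 17% in these data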
# ARFGAP1 inh: rat ARFGAP1 inhibition; Q62848; Arfgap1-stimulated ARF1 GTP hydrolysis, GDP FP detection; inhibition, % at 16.5 µM; 360,000 tested, 0.26% active;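 active = inhibition above a per-plate limit, mean inhibition of low control wells plus 3 SD, cut at about 25% in these data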
# Target sequence (Q62848 1-136 limits assumed): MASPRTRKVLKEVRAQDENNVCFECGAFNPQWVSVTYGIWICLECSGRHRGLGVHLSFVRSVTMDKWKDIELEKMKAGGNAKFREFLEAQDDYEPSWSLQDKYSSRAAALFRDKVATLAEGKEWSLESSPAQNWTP
#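 Material: rat Arfgap1 GAP domain (His6, aa 1-136), purified enzyme. Also added: human ARF1(Δ1-17)-GTP substrate. Compound dosing: 16.5 µM single point, 1.26% DMSO. Timing: enzyme reaction 120 min at 25 °C after 20 min preincubation. Signal: GDP detection by fluorescence polarization. Read-out basis: percent inhibition of GAP-stimulated GDP formation, scaled between DMSO and no-Arfgap1 medians.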
# ASAP1 GAP inh: blocks human ASAP1-stimulated Arf1 GTP hydrolysis | inhibition, % at 16.5 µM | GDP FP detection | Q9ULH1 | 360,000 tested, 0.19% active; in the data active = inhibition above about 25%
# Target sequence (Q9ULH1 325-724 limits assumed): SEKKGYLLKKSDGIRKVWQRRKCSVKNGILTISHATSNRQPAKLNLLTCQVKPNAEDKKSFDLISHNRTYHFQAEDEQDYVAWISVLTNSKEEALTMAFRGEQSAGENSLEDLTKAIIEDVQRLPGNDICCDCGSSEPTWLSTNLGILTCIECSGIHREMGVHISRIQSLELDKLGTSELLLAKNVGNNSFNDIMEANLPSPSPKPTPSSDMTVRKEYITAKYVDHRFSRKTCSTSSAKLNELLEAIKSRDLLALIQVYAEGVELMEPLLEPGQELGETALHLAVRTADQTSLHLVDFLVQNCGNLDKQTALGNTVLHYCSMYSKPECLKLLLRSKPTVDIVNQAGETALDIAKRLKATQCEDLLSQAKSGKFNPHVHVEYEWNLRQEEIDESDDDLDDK
# Numbers stand for hits; i = inactive; nt = no result shown.
SMILES,PREPL inh,IDE inh,IDE cell activ,ARFGAP1 inh,ASAP1 GAP inh
Nc1cccc(C(=O)NCCNC(=O)c2cccc(N)c2)c1,i,i,i,i,i
C[C@H](c1ccccc1)N1C[C@@H](COCc2ccccc2)Oc2cccc(N3CCCCC3)c2S1(=O)=O,nt,nt,nt,i,i
CC(=O)N1CCc2cc(S(=O)(=O)NCCC(=O)N3CCN(Cc4ccccc4)CC3)ccc21,i,i,19,i,i
CCCC(=O)NCc1ccc2c(c1)cc(C)n2C,i,i,i,32.9,i
O=C(CN1CCN(Cc2ccccc2)CC1)Nc1ccc([N+](=O)[O-])cc1C(=O)Nc1ccccc1F,43.1,i,i,i,i
O=C(O/N=C/c1ccc2c(c1)OCO2)c1ccccc1Cl,55.4,i,nt,nt,nt
COc1ccc(-c2c[n+]3c4n2CCCCC4=C(c2ccc(Br)cc2)C3)cc1,49.2,i,i,i,i
CSc1nc2ccc(S(=O)(=O)N3CCOCC3)cc2s1,i,i,i,i,i
CCOc1ccc(-c2cn(-c3ccc(OC)cc3)c(SC)n2)cc1,i,17,i,i,i
CNC[C@@H]1OCc2ccccc2-c2c(n(C)c3ccccc23)C(=O)N([C@@H](C)CO)C[C@@H]1C,nt,nt,nt,i,i
COCCn1nnnc1C(c1cccs1)N1CCN(c2nc3ccccc3s2)CC1 (configuration not stated),50.3,i,i,i,i
O=C1c2cccc3c(O)ccc(c23)C(=O)N1Cc1ccccc1,i,i,58.6,i,i
Cc1c(-c2ccc(O)cc2)nc2nc(-c3ccccc3)c(-c3ccccc3)nn12,i,91.8,nt,nt,nt
O=C(Cc1ccc(-n2c(=O)[nH]c3ccsc3c2=O)cc1)N1CCN(c2ccc(Cl)cc2)CC1,i,21,i,i,i
Cc1ccc(C)c(N2CCN(C(=O)Cc3ccc(NC4=NC5CS(=O)(=O)CC5S4)cc3)CC2)c1 (configuration not stated),i,i,i,i,i
C=CC#CC[N+]1(CC#Cc2ccccc2)CCOCC1,nt,nt,i,97,87
C[C@H](CO)N1C[C@H](C)[C@@H](CN(C)C(=O)Nc2ccnc(N3CCOCC3)c2)OCc2cn(nn2)CCCC1=O,nt,nt,nt,i,i
Cc1cc(C=O)c2c(c1)C=CC1(Oc3ccccc3C(=O)N1C)O2 (configuration not stated),i,25.2,nt,nt,nt
COc1ccc(-c2cc(=O)c3ccc(O)cc3o2)cc1OC,nt,nt,nt,i,i
COc1ccccc1C1(O)C(=O)Nc2ccccc21 (configuration not stated),i,i,i,i,i
CCCn1c(N/N=C\C=C\c2ccccc2)nc2c1c(=O)[nH]c(=O)n2C,i,16.4,i,i,i
Cc1onc(-c2ccccc2)c1C(=O)NCc1ccccc1F,i,i,i,i,i
CC1=C(C(=O)OCc2ccccc2)C(c2ccc(Br)cc2)NC(=O)N1CCCCCC(=O)O (configuration not stated),i,i,38.0,i,i
Cc1sccc1C1C(C#N)=C(N)SC(N)=C1C#N,i,18,nt,nt,nt
CC(C)CCn1nnnc1CN1CCN(c2ccccc2)CC1,i,i,18.5,i,i
SMILES,PREPL inh,IDE inh,IDE cell activ,ARFGAP1 inh,ASAP1 GAP inh
COc1ccc2c(c1)c(=O)oc1cc(OCC(=O)N3CCCC(C)C3)ccc12 (configuration not stated),i,i,i,42.8,41.0
COC(=O)C1=C(C)N(C)C(=NCc2ccc(OC)cc2)NC1c1ccccc1C(F)(F)F (configuration not stated),nt,nt,nt,i,i
CCOc1ccc(CCNC(=O)COC(=O)c2nccnc2N)cc1OCC,i,i,i,i,i
CCN(C[C@H]1N[C@@](C)(C(=O)OC)[C@H]2C(=O)N(C)C(=O)[C@@H]12)C(=O)Nc1ccc(Cl)cc1,i,i,i,i,i
COc1c(C(=O)Nc2ccc3[nH]c(=O)[nH]c3c2)cc2ccccc2c1Br,i,i,20.3,i,i
CC1CCC(NC(=O)CNC(=O)c2cccs2)CC1 (configuration not stated),i,i,i,i,i
COC(=O)C1=C(C)N(C)C(=NCc2ccc(C(F)(F)F)cc2)NC1c1ccccc1C(F)(F)F (configuration not stated),nt,nt,nt,i,i
COc1cc(/C=C2\C(=N)N3N=C(S(=O)(=O)CC(C)C)SC3=NC2=O)ccc1OC(=O)c1ccco1,49.4,i,nt,nt,nt
O=C(O)COc1ccccc1/C=N/NC(=O)CSc1nc2ccccc2n1Cc1ccccc1Cl,i,i,i,i,i
CN(CC(=O)Nc1ccc(S(=O)(=O)N2CCOCC2)cc1)Cc1ccc(F)cc1,i,i,i,i,i
NC1=C(Cl)C(=O)c2ccc(S(N)(=O)=O)cc2C1=O,nt,nt,i,i,57
COc1ccccc1N1CCN(S(=O)(=O)c2ccc3nc(-c4ccccc4)[nH]c3c2)CC1,i,31.9,i,i,i
O=C(NN=C1CCCC1)c1[nH]c2ccc(Cl)cc2c1-c1ccccc1,i,i,nt,i,i
CN1C(=O)C(N=Nc2ccccc2C(=O)O)N(C)C1=S (configuration not stated),i,20.9,i,i,i
C[C@H]1NS(=O)(=O)c2cccc(Cl)c2O[C@@H]1c1ccccc1,nt,nt,nt,i,i
O=C(NCC1CC1)c1cc2c(c(-c3cccc(-c4ccccc4F)c3)n1)[C@@H](CCO)N(C(=O)CC1CC1)C2,nt,nt,nt,i,i
O=C(OC[C@H]1O[C@@H](OC(=O)c2cc(O)c(O)c(OC(=O)c3cc(O)c(O)c(O)c3)c2)[C@H](OC(=O)c2cc(O)c(O)c(OC(=O)c3cc(O)c(O)c(O)c3)c2)[C@@H](OC(=O)c2cc(O)c(O)c(OC(=O)c3cc(O)c(O)c(O)c3)c2)[C@@H]1OC(=O)c1cc(O)c(O)c(OC(=O)c2cc(O)c(O)c(O)c2)c1)c1cc(O)c(O)c(OC(=O)c2cc(O)c(O)c(O)c2)c1,104,i,nt,nt,nt
S=C(c1cn(Cc2ccc(Br)cc2)c2ccccc12)N1CCOCC1,49.7,i,i,i,i
COC(=O)c1c(C)[nH]c(O)c1C=Nc1ccc(C(C)C)cc1,47,i,i,i,i
NC(CO)c1cn([C@@H](CCC(=O)O)C(=O)N2CCNCC2)nn1 (some centres not stated),i,i,22,i,i
CC(C)N1CCc2c(sc(N)c2C#N)C1,50.3,i,i,i,i
C#CCn1c(=NC(=O)c2ccc(S(=O)(=O)N3CCc4ccccc4C3)cc2)sc2cc(S(N)(=O)=O)ccc21,i,i,i,nt,nt
Cc1cc(=O)oc(C)c1C(=O)Nc1ccc(N(C)C)cc1,i,i,i,i,i
O=[N+]([O-])c1ccc(Nc2nc(N/N=C/c3cccc(F)c3)nc(N3CCCC3)n2)cc1,46.9,i,i,i,i
CC(NC(=O)/C(C#N)=C/c1ccc(C(=O)O)cc1)c1ccccc1 (configuration not stated),i,i,i,i,i
SMILES,PREPL inh,IDE inh,IDE cell activ,ARFGAP1 inh,ASAP1 GAP inh
Cc1ccc(/C=C2\CCC3=C2OC(N)=C(C#N)C3c2ccc(C)cc2)cc1 (configuration not stated),i,56.4,i,nt,nt
CN(C)S(=O)(=O)c1cc(NC(=O)COC(=O)CC2Sc3ccccc3NC2=O)ccc1Cl (configuration not stated),i,i,i,i,i
O=C(CSc1nc(N2CCOCC2)nc(N2CCOCC2)n1)Nc1ccc([N+](=O)[O-])cc1,i,i,23.3,i,i
O=C(CCc1ccc(S(=O)(=O)N2CCOCC2)cc1)N1CCc2ccccc2C1,i,i,i,i,i
CN(C)c1ccc(C(=O)OCC(=O)c2ccc[nH]2)cc1,i,i,i,i,i
O=C(N/N=C/c1ccc([N+](=O)[O-])o1)C(=O)Nc1ccc(C(=O)O)cc1,i,i,i,i,i
